Rows were chosen to be rich in hits. Some 2.7% of all compounds tested hit in one or more screens of this group.
SIAE primary = inhibitors of human sialic acid acetylesterase SIAE; SIAE FP-Rh probe binding, fluorescence polarization; AID 1053197; 0.69% of 370,000 active; inhibition, % at 9.66 µM;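 active means inhibition above a cutoff: mean of compounds within the control limits plus 3 SD of those, cut at about 17% in these data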
Target sequence (Q9HAT2 whole entry, looked up): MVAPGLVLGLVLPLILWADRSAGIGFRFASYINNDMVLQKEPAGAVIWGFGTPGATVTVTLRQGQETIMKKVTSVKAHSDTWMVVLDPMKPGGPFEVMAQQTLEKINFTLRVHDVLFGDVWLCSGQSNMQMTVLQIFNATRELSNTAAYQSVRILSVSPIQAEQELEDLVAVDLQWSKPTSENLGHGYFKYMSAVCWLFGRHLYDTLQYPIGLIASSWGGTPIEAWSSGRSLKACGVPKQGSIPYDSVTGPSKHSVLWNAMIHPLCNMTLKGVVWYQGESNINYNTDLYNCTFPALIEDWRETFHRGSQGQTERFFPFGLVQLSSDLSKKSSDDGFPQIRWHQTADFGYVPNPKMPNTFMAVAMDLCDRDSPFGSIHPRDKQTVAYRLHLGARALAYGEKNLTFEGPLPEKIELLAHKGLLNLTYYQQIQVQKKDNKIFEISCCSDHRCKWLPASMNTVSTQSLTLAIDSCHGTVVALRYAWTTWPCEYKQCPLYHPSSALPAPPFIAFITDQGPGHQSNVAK
PAD4 FP inh = PAD4 (human) enzyme inhibition. AID 485272. inhibition, % at 6.36 µM. recombinant PAD4, RCA probe fluorescence polarization. 0.41% of 330,000 active;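 active means percent inhibition above a cutoff equal to the mean of all tested compounds plus 3 SD, cut at about 15% in these data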
RBBP9 inhibitor = blocks human serine hydrolase RBBP9 | inhibition, % at 7.94 µM | AID 1515 | recombinant RBBP9, FP-Rh probe fluorescence polarization | 0.2% of 220,000 active | O75884;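 active means inhibition above the campaign mean of all tested compounds plus 3 SD, cut at about 14% in these data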
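Assay system: recombinant human RBBP9; Reagent: Serine-hydrolase probe FP-Rh, 375 nM pre-mixing; Doses: 7.94 µM single dose, 0.794% DMSO; Incubation: 30 min then 45 min, 25 °C; Detection: fluorescence polarization (mP), excitation 525 nm, emission 598 nm; Evaluation: percent inhibition from mP, scaled between DMSO and no-protein wells.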
PRMT1 inh = blocks human protein arginine methyltransferase 1. Q99873. recombinant PRMT1, activity-based probe fluorescence polarization. inhibition, % at 2.79 µM. 1.3% of 370,000 active;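 active means inhibition above about 21% made by adding two undisclosed values, limit read from the data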
GSTO1 inh = blocks human GSTO1 in RBBP9 counter-screen; recombinant GSTO1, activity-based probe fluorescence polarization; 1.1% of 300,000 active; inhibition, % at 5.96 µM; P78417;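 active means inhibition above the campaign mean inhibition plus 3 SD, cut at about 35% in these data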
Target sequence (P78417 whole entry, looked up): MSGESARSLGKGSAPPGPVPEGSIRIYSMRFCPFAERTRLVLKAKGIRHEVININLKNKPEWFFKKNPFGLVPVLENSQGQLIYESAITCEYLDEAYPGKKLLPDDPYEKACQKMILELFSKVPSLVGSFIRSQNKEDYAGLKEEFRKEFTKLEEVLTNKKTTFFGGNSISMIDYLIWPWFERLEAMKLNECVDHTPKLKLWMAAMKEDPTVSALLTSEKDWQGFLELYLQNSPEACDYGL
PRMT1 inh conf = PRMT1 (human) inhibition, FP confirmation | shares compounds with PRMT1 inh | recombinant His-PRMT1, activity-based probe fluorescence polarization | inhibition, % at 2.79 µM | 42% of 3,300 active | AID 687036;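 active means mean inhibition across replicates above the hit cutoff derived for the earlier primary screen, cut at about 22% in these data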
Large screens that a line does not name were inactive (follow-up assays come after a bar, where shown).

N#C/C(=C\c1ccc2c(c1)OCO2)C(N)=S	PRMT1 inh 25 | PRMT1 inh conf inactive
CSc1ccc(C2C(C(=O)c3ccco3)=C(O)C(=O)N2c2nnc(SC)s2)cc1 (centres undefined)	PRMT1 inh 65 (no result: RBBP9 inhibitor) | PRMT1 inh conf 34
O=C(c1ccccc1)c1ccc(O)cc1O	PRMT1 inh 73 | PRMT1 inh conf 42
CC1(C)CC(NS(=O)(=O)OCC(Cl)(Cl)Cl)c2cc(C#N)ccc2O1 (centres undefined)	none (no result: RBBP9 inhibitor)
Cc1ccc(-n2nnnc2SCC(=O)NC(=O)Nc2ccc3c(c2)OCCO3)cc1	none
CC(=O)NC(C)c1cc(Cl)c2cccnc2c1O (centres undefined)	none (no result: RBBP9 inhibitor, GSTO1 inh)
Cc1ccc(C(=O)COC(=O)c2cc(C)no2)c(C)c1	none (no result: PAD4 FP inh, RBBP9 inhibitor, GSTO1 inh)
CC(=NNC(=S)N1CC2CCC(CC2)C1)c1ccccn1	PRMT1 inh 37 (no result: PAD4 FP inh, RBBP9 inhibitor, GSTO1 inh) | PRMT1 inh conf inactive
COC(=O)[C@@]12C[C@@H](CC(=O)NCCC(C)C)C(=O)N(Cc3ccc4c(c3)OCO4)C1=CCC(C)(C)C2	none (no result: PAD4 FP inh, RBBP9 inhibitor, GSTO1 inh)
CCN(CC)c1ccc2nc3ccc(N)cc3[n+](-c3ccccc3)c2c1	PRMT1 inh 26 (no result: PAD4 FP inh, RBBP9 inhibitor, GSTO1 inh) | PRMT1 inh conf inactive
FC(F)(F)c1ccc(Cl)c(-n2c(-c3cc(-c4ccco4)[nH]n3)n[nH]c2=S)c1	PRMT1 inh 25.3 | PRMT1 inh conf 27.8
CN1\C(=C/C=C/C=C/C=[N+](C)C)C(C)(C)c2ccccc21	PRMT1 inh 33 (no result: PAD4 FP inh, GSTO1 inh) | PRMT1 inh conf 43
COc1ccc(Cc2nc3ccc(C(=O)N(C)C(C)c4ccon4)cc3o2)cc1 (centres undefined)	none (no result: RBBP9 inhibitor)
CCC(C(=O)Nc1ccc(S(=O)(=O)Nc2ncccn2)cc1)c1ccccc1 (centres undefined)	none (no result: RBBP9 inhibitor)
O=CNc1cc(-c2ccccc2)cn2c(-c3ccc(F)c(Cl)c3)cnc12	none (no result: PAD4 FP inh, RBBP9 inhibitor, GSTO1 inh)
COc1cccc(C2=CC(=O)CC(c3ccco3)C2)c1 (centres undefined)	PRMT1 inh 31 (no result: RBBP9 inhibitor) | PRMT1 inh conf inactive
COc1ccc(CCNC2CC(=O)N(CCc3ccc(OC)c(OC)c3)C2=O)cc1OC (centres undefined)	PRMT1 inh 54 (no result: PAD4 FP inh, GSTO1 inh) | PRMT1 inh conf inactive
N#Cc1c(N)c(C#N)c(-c2ccc(O)cc2)c2c1CCCC2	none
O=C1C=CC(=Nc2ccc3c(c2)C(=O)c2ccccc2-3)O1	none (no result: PAD4 FP inh, RBBP9 inhibitor, GSTO1 inh)
O=c1oc2cc(O)ccc2s1	PRMT1 inh 86, GSTO1 inh 53 (no result: RBBP9 inhibitor) | PRMT1 inh conf 33
CCOC(=O)c1ccc(NC(=O)CSCc2ccco2)cc1	PRMT1 inh 81.8 | PRMT1 inh conf 84.3
COc1ccccc1CCC(=O)OCc1csc(CC(=O)Nc2ccccc2C)n1	none (no result: RBBP9 inhibitor)
CCN1CCN(C(=S)c2ccc(Cl)cc2)CC1	PRMT1 inh 85 | PRMT1 inh conf 90
Cc1cccc(N2CSC3=C(C#N)C(c4ccc(C)o4)CC(=O)N3C2)c1 (centres undefined)	none (no result: SIAE primary, PRMT1 inh)
c1nc(SSc2ncnc3nc[nH]c23)c2[nH]cnc2n1	PRMT1 inh 48 (no result: PAD4 FP inh, RBBP9 inhibitor, GSTO1 inh) | PRMT1 inh conf 96
O=C(O)CCSCC(=O)c1ccc2c(c1)OCCO2	PRMT1 inh 32.2 | PRMT1 inh conf inactive
O=C1c2cccc3c(N4CCCCC4)ccc(c23)C(=O)N1CCO	PRMT1 inh 40 | PRMT1 inh conf inactive
O=C(CN1CCCc2ccccc21)NCc1ccc(Cl)cc1	none (no result: PAD4 FP inh, RBBP9 inhibitor, GSTO1 inh)
Cc1[nH]nc2c1C1(CCN(Cc3ccccc3)CC1)C(C#N)=C(N)O2	PRMT1 inh 34.3 | PRMT1 inh conf inactive
O=CNc1cc(-c2ccc(C(=O)NC3CC3)cc2)cn2c(-c3ccc(F)c(Cl)c3)cnc12	none (no result: PAD4 FP inh, RBBP9 inhibitor, GSTO1 inh)
CCc1ccc(NC(=O)N(CCCOC(C)C)C2CCN(C(C)=O)CC2)cc1	none
C(=N\NC1=NCCN1)/c1ccncc1	none (no result: RBBP9 inhibitor)
O=C(NCCN1CCOCC1)C1CCN(Cc2ccccc2O)CC1	none
CCOC(=O)c1c(NC(=S)Nc2ccccc2)sc2c1CCN(CC)C2	PRMT1 inh 28 | PRMT1 inh conf inactive
CC(C)OC(=O)c1cc2c(ccn2C)n1CC(=O)N(Cc1ccccc1)c1ccc(F)cc1	PRMT1 inh 25.0 | PRMT1 inh conf inactive
Cc1ccc(-n2c(N)c(C(=O)N3CCN(C)CC3)sc2=S)cc1	PRMT1 inh 86 | PRMT1 inh conf 71
O=C(CCN1CCOCC1)c1ccc(N2CCCCC2)cc1	PRMT1 inh 28 (no result: RBBP9 inhibitor, GSTO1 inh) | PRMT1 inh conf inactive
C(=N\N1CCOCC1)/c1cn(-c2ccccc2)nc1-c1ccccc1	PRMT1 inh 96 | PRMT1 inh conf inactive
S=c1[nH]c2cc(Cl)ccc2s1	PRMT1 inh 47 | PRMT1 inh conf inactive
CCOC(=O)c1cc2c(ccn2C)n1CC(=O)N(Cc1ccccc1)c1ccccc1	PRMT1 inh 29.4 | PRMT1 inh conf inactive
Cc1cccc(C)c1OCCCCn1cnc2ccccc2c1=O	none
O=C1c2ccccc2C(=O)N1c1ccc(Cl)cc1	none (no result: SIAE primary, PRMT1 inh)
Nn1cnnc1N/N=C/c1cccc(Cl)c1Cl	none (no result: PAD4 FP inh, RBBP9 inhibitor, GSTO1 inh)
O=C(COC(=O)c1n[nH]c(=O)c2ccccc12)Nc1ccccc1F	none (no result: RBBP9 inhibitor, GSTO1 inh)
CCN(CC)c1ccc(NC(=O)CN2CCN(c3nc(C)cc(C)n3)CC2)cc1	none
CC(C)C(N)c1csc(Nc2ccc(C(=O)c3ccccc3)cc2)n1 (centres undefined)	none (no result: PAD4 FP inh, RBBP9 inhibitor, GSTO1 inh)
CCOc1ccc(CNC(=O)c2ccc3c(c2)N(CC)CCS3)cc1	PRMT1 inh 25 (no result: RBBP9 inhibitor) | PRMT1 inh conf inactive
CC(=O)Nc1ccc(/C=N/NC(=O)CC2CCCCC2)cc1	none (no result: PAD4 FP inh, RBBP9 inhibitor, GSTO1 inh)
S=c1nccc(-c2ccc(Cl)cc2)[nH]1	PRMT1 inh 26.3 | PRMT1 inh conf 26.8
CCN1CC=C2C(C1)C(c1ccc(Cl)s1)C(C#N)=C(N)C2(C#N)C#N (centres undefined)	PRMT1 inh 30 | PRMT1 inh conf 36
COc1ccc(C(=O)Nc2ccc(Cl)c(S(=O)(=O)Nc3ccccc3OC)c2)cc1	none
CC(=O)N1CC(C)Oc2ccc(S(=O)(=O)NC(CC(=O)O)c3ccccc3C)cc21 (centres undefined)	none (no result: RBBP9 inhibitor)
COC(=O)C(C)Sc1n[nH]c(=S)s1 (centres undefined)	PRMT1 inh 35 | PRMT1 inh conf inactive
Clc1ccc(-c2nnc3sc(Cc4cccs4)nn23)cc1	none
CC(=O)Nc1ccccc1O	none
COC(=O)CN(C#N)c1nc(NCc2ccccc2)nc(OC)n1	PRMT1 inh 64 (no result: PAD4 FP inh, RBBP9 inhibitor, GSTO1 inh) | PRMT1 inh conf inactive
CCC(NC(=O)C1CCCN(c2ncccn2)C1)c1ccccc1 (centres undefined)	none (no result: PAD4 FP inh, RBBP9 inhibitor, GSTO1 inh)
CCSc1nnc(NC(=O)CSc2sc3c(O)cc(=O)[nH]c3c2C#N)s1	PRMT1 inh 27 (no result: RBBP9 inhibitor) | PRMT1 inh conf inactive
O=C1N2CCCc3cccc(c32)C12Nc1ccccc1S2 (centres undefined)	PRMT1 inh 39.7 (no result: PAD4 FP inh, GSTO1 inh) | PRMT1 inh conf 22.9
CC1CCCCC1NC(=O)COC(=O)c1c2c(nc3ccccc13)/C(=C/c1ccco1)CC2 (centres undefined)	none

Source: PubChem BioAssay (The Scripps Research Institute Molecular Screening Center)
